Screening data (PubChem BioAssay)
An excerpt weighted towards active compounds, which were near 1.3% of everything screened.
GRK2 aptamer HTS = human GRK2 inhibition via aptamer displacement; hit rate 0.59% among 330,000; inhibition of aptamer binding, % at 10 µM; bead flow cytometry, FAM-aptamer displacement from GRK2; AID 488847;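 active means inhibition of aptamer binding above 40%, roughly 3 SD of noise, on plates passing a quality check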;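 further: median bead fluorescence of bound FAM aptamer so fluorescent compounds give negative values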
T cell HTS = T cell immune modulators affecting CD8 T cell-vesicle binding; 2C CD8+ T cell-vesicle binding, flow cytometry; active compounds read low; response (vesicle binding), % at 7 µM; hit rate 0.068% among 330,000; AID 2052;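 active means response, share of CD8 T cells binding vesicles, and their 90th percentile fluorescence all below set limits, cut at about 80% in these data, passing the limit was not always enough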;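 further: values below 100% mean blocked vesicle binding to the CD8+ T cells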
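Test system: purified 2C TCR transgenic mouse naive CD8+ T cells. Probe or stimulus: QL9-peptide-loaded Drosophila micro-vesicles bearing Ld, ICAM-1 and B7-1. Incubation: binding step 1.5 h, 37 °C, antibody labelling 20 min, ice. Measured by: flow cytometry of vesicle-bound cells.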
Keap1-Nrf2 PPI = Keap1-Nrf2 (human) interaction inhibition | hit rate 0.15% among 340,000 | Q14145 | Keap1 Kelch-Nrf2 peptide fluorescence polarization, 1536-well | inhibition, % at 9.4 µM; in the data active means inhibition above about 12%;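 further: human Keap1 Kelch domain with fluorescein labeled Nrf2 9mer peptide probe; 0% = neutral control wells and 100% = peptide positive control; higher means more block of Keap1 binding to Nrf2 peptide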
Target sequence (Q14145 whole entry, looked up, the tested form may be a part): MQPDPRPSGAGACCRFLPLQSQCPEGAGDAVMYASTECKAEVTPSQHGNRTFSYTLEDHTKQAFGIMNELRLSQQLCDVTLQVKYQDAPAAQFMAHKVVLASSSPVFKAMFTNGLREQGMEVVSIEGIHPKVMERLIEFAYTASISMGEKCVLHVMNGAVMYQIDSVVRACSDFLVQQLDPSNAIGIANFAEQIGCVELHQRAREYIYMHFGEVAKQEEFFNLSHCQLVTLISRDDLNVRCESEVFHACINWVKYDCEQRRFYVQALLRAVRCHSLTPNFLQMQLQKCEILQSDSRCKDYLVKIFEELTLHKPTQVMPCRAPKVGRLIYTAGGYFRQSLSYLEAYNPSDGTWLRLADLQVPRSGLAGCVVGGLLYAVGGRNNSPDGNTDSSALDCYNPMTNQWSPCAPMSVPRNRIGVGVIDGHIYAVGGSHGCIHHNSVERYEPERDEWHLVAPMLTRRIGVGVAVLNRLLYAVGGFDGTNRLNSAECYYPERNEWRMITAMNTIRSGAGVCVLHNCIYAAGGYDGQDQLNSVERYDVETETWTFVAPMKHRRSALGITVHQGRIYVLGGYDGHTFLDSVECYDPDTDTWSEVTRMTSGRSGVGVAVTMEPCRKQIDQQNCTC
MEX-5 binding = C. elegans MEX-5 TCR-2 RNA binding activity; Q9XUB2; MEX-5/FITC-TCR2 RNA binding, fluorescence polarization; active compounds read low; AID 1832; hit rate 0.38% among 300,000; activity score (negative = inhibition of binding), % at 10 µM;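 active means inhibition past about -25% in most replicates, and total fluorescence under double the plate's negative control median, limit read from the data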;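 further: 0% = DMSO and -100% = 5 µM competing unlabeled TCR2 RNA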
LANA DNA inh = inhibitors of KSHV LANA C-terminal domain DNA binding; MBP-C-LANA/FAM-LBS DNA binding, fluorescence polarization; inhibition, % at 9 µM; hit rate 0.078% among 340,000; AID 504423;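 active means highest replicate inhibition at or above 60% at 9 µM, even if other replicates fall short; inactive means all replicates below 60% inhibition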;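 further: 0% = neutral control wells and 100% = 4 µM acridine orange control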
EBV gp42 block = EBV gp42 inhibition; Q1HVG2; Fluorescence polarization binding assay, mP read-out; inhibition, % (tested at 21.74 µM); hit rate 0.42% among 220,000; in the data active means inhibition above about 50%
* hit, by the source's call; i = inactive; ? = inconclusive; nt = no result shown.

SMILES	GRK2 aptamer HTS	T cell HTS	Keap1-Nrf2 PPI	MEX-5 binding	LANA DNA inh	EBV gp42 block
CC(C)C(NC(=O)CNC(=O)OC(C)(C)C)C(=O)NCc1ccccc1 (stereo unspecified)	0	351	-2	1	0	-16
CS(=O)(=O)N(CC(=O)N1CCN(c2ccccc2F)CC1)C1CCCCC1	3	238	1	0	0	-14
O=c1ccc2c(-c3ccccc3)c3ccc(O)cc3oc-2c1	10	374	98*	?	142*	nt
C#CCn1c(=NC(=O)c2cccs2)sc2cccc(OCC)c21	2	453	0	0	2	7
CCOc1ccc(NC(=O)CN(C)C(=O)c2ccc(C)c(S(=O)(=O)N3CCCCC3)c2)cc1OCC	3	182	-3	1	0	nt
Cc1ccc(-c2nc3ccc(Cl)cc3n2OC(C)C(=O)O)cc1 (stereo unspecified)	6	416	2	1	0	1
Cc1cc(C)c(OCCCCN2CCNCC2)c(C)c1	0	242	5	2	0	nt
Cc1cc(C)n(CC(=O)NNC(=O)CC(C)c2ccccc2)n1 (stereo unspecified)	1	i	1	nt	73*	nt
CCOc1ccc(N=Nc2c(=O)[nH]n3c(=O)cc(C)[nH]c23)cc1	1	220	-2	-51*	0	-23
NC(=O)CSc1nnc2ccc(-c3ccco3)nn12	0	156	0	-2	-2	2
O=C(O)CC(NC(=O)c1ccco1)c1ccco1 (stereo unspecified)	2	305	-7	-3	1	nt
Cc1nc2ccccc2c2oc(C(=O)Nc3ccc4c(c3)OCCO4)cc12	2	695	7	-28*	2	-12
CC1CCCN(Cc2nc3c(c(=O)n(C)c(=O)n3C)n2CCCc2ccccc2)C1 (stereo unspecified)	0	201	-1	0	1	-14
CC(O)(CC(=O)O)CC(=O)O	0	306	nt	-1	nt	nt
O=c1cc(-c2ccccc2)oc2cc(O)ccc12	nt	nt	-7	nt	-1	nt
Cc1ccc2nc(SCC(=O)Nc3ccccc3N3CCOCC3)c(C#N)cc2c1	0	964	2	0	-1	50*
Cc1nc([N+](=O)[O-])cn1CC(=O)c1ccc(Cl)cc1	0	162	-1	4	1	nt
COC(=O)C1=C(C)N(c2ccccc2)/C(=C/c2ccco2)C1=O	0	214	-22	-28*	-11	-13
COC(=O)Cc1nnc(Nc2cccc(C)c2)c2ccccc12	3	312	-5	0	0	-3
O=C(c1cccc(-n2cccc2)c1)N1CCN(S(=O)(=O)c2ccccc2)CC1	81*	526	4	0	18	nt
COc1cccc(CNC(=O)C2CCN(Cc3cnn(-c4ccccc4)c3-n3cccc3)CC2)c1	1	317	-1	0	2	2
CCOC(=O)C1(CC2CCCCO2)CCN(S(=O)(=O)c2ccc(C)s2)CC1 (stereo unspecified)	4	13*	-7	0	-1	0
O=C(COC(=O)/C=C/c1ccco1)Nc1ncc(C(F)(F)F)cc1Cl	52*	171	-6	-2	9	8
NC(=O)c1c(NC(=O)c2c(F)cccc2F)sc2c1CCN(Cc1ccccc1)C2	1	533	-20	-35*	9	nt
CCN(CC(=O)Nc1ccc(NC(C)=O)cc1)C(=O)c1cc(CN2C(=O)c3ccccc3C2=O)ccc1OC	0	123	-2	-1	1	nt
SMILES	GRK2 aptamer HTS	T cell HTS	Keap1-Nrf2 PPI	MEX-5 binding	LANA DNA inh	EBV gp42 block
O=C(O)C1Nc2c(O)cccc2C2C=CCC12 (stereo unspecified)	3	257	2	nt	13	108*
Oc1ccc(C2C[C@H]3CC[C@@H]2C3)cc1O (stereo partly specified)	1	125	-2	-65*	3	nt
CCOC(=O)c1c(NC(=O)CSc2ncnc3ccccc23)sc(C(C)=O)c1C	0	395	-2	1	-1	-33
CC(C)(C)OC(=O)NC(Cc1ccccc1)C(=O)N1CCC(C(=O)NCC(=O)Nc2ccc(F)cc2)CC1 (stereo unspecified)	0	i	2	-57*	13	nt
Cc1ccc2nc(SCC(=O)Nc3nonc3C)[nH]c2c1	0	i	0	6	1	nt
Cc1cc(-c2nc3c4c5c(sc4[nH]c(=O)n3n2)CCC5)c(C)o1	40	259	-2	-11	2	60*
COc1ccc(CN2CCCN(S(=O)(=O)c3ccc(Br)cc3)CC2)cc1	4	237	-2	-3	0	nt
